We go through six molecules from ChEMBL document CHEMBL2069228, “Antidiabetic compounds from Sarracenia purpurea used traditionally by the Eeyou Istchee Cree First Nation” (J Nat Prod, 2012).

Molecules are shown by their SMILES.

Assay [1] concerns C2C12. In words: Increase in glucose uptake in mouse C2C12 cells incubated for 18 hrs using [3H]-2-deoxy-D-glucose by liquid scintillation counting. It counts as functional, cell-based. The gist of the method:
(§1)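 Differentiated confluent C2C12 myotubes were held 18 h in DMEM with 2% horse serum containing compound (6.25–100 μM; 0.1% DMSO vehicle control). Cells were equilibrated 30 min at 37 °C in Krebs phosphate buffer pH 7.4 with 5 mM glucose, rinsed glucose-free, then given 10 μM 2-deoxy-D-glucose plus 1 μCi/mL [3H]-2-deoxyglucose for 10 min at 37 °C. Cells were lysed in 0.1 M NaOH and counted by scintillation.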

Assay [2] relates to C2C12. In words: Increase in glucose uptake in mouse C2C12 cells incubated for 18 hrs using [3H]-2-deoxy-D-glucose by liquid scintillation counting relative to DMSO. It counts as functional. Set-up: concentration or dose not given beside the values. The gist of the method:
as §1

In assay [3] the target is T1, Glucose-6-phosphatase catalytic subunit 1 (Rattus norvegicus) (UniProt P43428).
T1 sequence (whole entry): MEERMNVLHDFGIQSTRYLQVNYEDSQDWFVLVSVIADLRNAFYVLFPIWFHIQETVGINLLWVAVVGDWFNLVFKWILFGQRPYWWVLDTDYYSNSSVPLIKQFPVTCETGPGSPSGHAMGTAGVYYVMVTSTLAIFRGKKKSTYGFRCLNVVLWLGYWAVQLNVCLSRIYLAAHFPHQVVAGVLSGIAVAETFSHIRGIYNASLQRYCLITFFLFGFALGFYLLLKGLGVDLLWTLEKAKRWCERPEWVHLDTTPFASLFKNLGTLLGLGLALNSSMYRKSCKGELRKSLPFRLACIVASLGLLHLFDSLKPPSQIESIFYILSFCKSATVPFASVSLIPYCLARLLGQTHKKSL
In words: Inhibition of glucose-6-phosphatase enzymatic activity in rat […] cells at 50 uM using G6P substrate incubated for 18 hrs by colorimetric assay. It counts as cell-based. The gist of the method:
(§2)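 H4IIE rat hepatoma cells at 90% confluence were treated 18 h with compound (1–100 μM; 0.1% DMSO control, 100 nM insulin reference). Cells were lysed in 15 mM phosphate buffer pH 6.5 with 0.05% Triton and 1.3 mM phenol, and lysate was incubated with 200 mM glucose-6-phosphate for 40 min at 37 °C. Glucose formed was read by glucose oxidase colorimetry at 505 nm and normalised to protein.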

In assay [4] the target is T2, Glucose-6-phosphatase catalytic subunit 1 (Rattus norvegicus, UniProt P43428).
T2 sequence (P43428 whole entry): T1 sequence (whole entry)
In words: Inhibition of glucose-6-phosphatase enzymatic activity in rat […] cells using G6P substrate incubated for 18 hrs by colorimetric assay. It counts as cell-based. The gist of the method: as §2

The mark [5] stands for this setting: Mus musculus, C2C12, read-out: EC50.

Take `O=c1c(O[C@@H]2O[C@H](CO)[C@H](O)[C@H](O)[C@H]2O)c(-c2ccc(O)c(O)c2)oc2cc(O)cc(O)c12` [HYPEROSIDE]: the EC50 in the assay with C2C12 [1] (setting [5]) was found to be 60.5 µM. The Efficacy with C2C12 [2] came to 211%.

In the case of `COC(=O)C1=CO[C@@H](O[C@H]2O[C@H](CO)[C@@H](O)[C@H](O)[C@H]2O)[C@@H]2[C@H](C)O[C@@H](OC)C[C@H]12`, the EC50 in the assay with C2C12 [1] (setting [5]) amounted to 25.9 µM. The Efficacy in the assay with C2C12 [2] is on record as 120%.

For `O=C(/C=C/c1ccc(O)c(O)c1)OC[C@H]1O[C@@H](O[C@@H]2COC(=O)C2)[C@H](O)[C@@H](O)[C@@H]1O`, in assay [3], the inhibition amounted to 44%. Also, the half-maximal effective concentration (EC50) entry in the assay with C2C12 [1] (c2c12) was “Not Active”. The same molecule yielded an IC50 in assay [4] of 13.9 µM.

Take `O=C(/C=C/c1ccc(O)c(O)c1)OC[C@H]1O[C@@H](Oc2c(-c3ccc(O)cc3)oc3cc(O)cc(O)c3c2=O)[C@H](O)[C@@H](O)[C@@H]1O`: the concentration giving a half-maximal response (EC50) in the assay on C2C12 [1] (setting [5]) is 13.8 µM. The molecule also returned an Efficacy in the assay on C2C12 [2] of 188%.

As for `O=C1C[C@H](O[C@@H]2O[C@H](CO)[C@@H](O)[C@H](O)[C@H]2O)CO1` [GOODYEROSIDE], the inhibition in assay [3] is 19.6%. The EC50 in the assay on C2C12 [1] (setting [5]) was found to be 25.6 µM. Also, in the assay with C2C12 [2], the Efficacy worked out at 124%. The IC50 in assay [4] was 391 µM.

`COc1cc(-c2oc3cc(O)cc(O)c3c(=O)c2O[C@@H]2O[C@H](CO)[C@@H](O)[C@H](O)[C@H]2O)ccc1O`: in the assay on C2C12 [1] (setting [5]), the 50% effective concentration (EC50) was found to be 18.5 µM. In the assay on C2C12 [2], this molecule showed an Efficacy of 150%.

What is called EC50 is the concentration that produces a half-maximal response. As a reminder, the inhibition is the relative decrease from the control value, in per cent. What is called IC50 is the concentration that gives 50% inhibition.
